In ChEMBL document CHEMBL3785023, “Development and Pharmacological Characterization of Selective Blockers of 2-Arachidonoyl Glycerol Degradation with Efficacy in Rodent Models of Multiple Sclerosis and Pain” (J Med Chem, 2016):
Activity calls are given as the source filed them.

Key:
[1] = system: Mus musculus; test: Toxicity in C57BL/6J mouse assessed as changes in locomotor activity at 3 mg/kg, ip; assay type: organism-based; details: in vivo
[2] = system: Mus musculus; test: Toxicity in CD-1 mouse assessed as 2-AG level in pawskin at 0.3 mg/kg, ip by LC-MS analysis (reference value: 6.1 +/- 0.3 pmol/g); assay type: organism-based; details: in vivo
Summary of the method: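 Male CD-1 mice received 0.3 mg/kg i.p. in 0.5% DMSO/saline, with formalin (1.25%, 30 µL) injected into the dorsal hind paw. Paw skin or spinal cord was taken at 5 min post-dose. Tissue was homogenized in CHCl3/MeOH/50 mM Tris-HCl (2:1:1) containing d5-2-AG, extracted with chloroform and analysed by LC-MS. n = 4; ANOVA with Bonferroni test.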

[3] = molecular target: Cannabinoid receptor 1 (Homo sapiens, UniProt P21554); test: Displacement of [3H]-CP-55940 from human recombinant CB1 receptor expressed in HEK293 cells after 90 mins; assay type: cell-based
Chain of Cannabinoid receptor 1 (P21554 whole entry): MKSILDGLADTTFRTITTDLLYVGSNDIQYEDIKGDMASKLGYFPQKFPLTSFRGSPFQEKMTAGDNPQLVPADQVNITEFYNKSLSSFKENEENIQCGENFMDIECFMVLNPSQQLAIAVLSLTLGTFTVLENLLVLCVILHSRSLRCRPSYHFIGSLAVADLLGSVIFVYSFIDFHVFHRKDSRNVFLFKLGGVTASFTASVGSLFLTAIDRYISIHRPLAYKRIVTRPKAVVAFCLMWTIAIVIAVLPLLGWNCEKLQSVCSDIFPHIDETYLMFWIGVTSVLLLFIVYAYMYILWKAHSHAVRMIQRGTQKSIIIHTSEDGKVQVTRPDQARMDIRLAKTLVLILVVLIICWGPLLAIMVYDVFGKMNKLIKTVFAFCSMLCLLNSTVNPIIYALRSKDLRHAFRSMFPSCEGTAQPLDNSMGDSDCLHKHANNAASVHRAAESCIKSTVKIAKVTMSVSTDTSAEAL
Summary of the method: (§1)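 Membranes from HEK-293 cells stably expressing human CB1 (Bmax 2.9 pmol/mg) or CB2 (Bmax 6.0 pmol/mg) incubated 90 min at 30 °C with [3H]-CP-55,940: 0.4 nM for CB1, 0.53 nM for CB2. Non-specific binding defined with 10 µM WIN 55212-2.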

[4] = molecular target: Cannabinoid receptor 2 (Homo sapiens, UniProt P34972); test: Displacement of [3H]-CP-55940 from human recombinant CB2 receptor expressed in HEK293 cells after 90 mins; assay type: cell-based; summary of the method: as §1
Chain of Cannabinoid receptor 2 (P34972 whole entry): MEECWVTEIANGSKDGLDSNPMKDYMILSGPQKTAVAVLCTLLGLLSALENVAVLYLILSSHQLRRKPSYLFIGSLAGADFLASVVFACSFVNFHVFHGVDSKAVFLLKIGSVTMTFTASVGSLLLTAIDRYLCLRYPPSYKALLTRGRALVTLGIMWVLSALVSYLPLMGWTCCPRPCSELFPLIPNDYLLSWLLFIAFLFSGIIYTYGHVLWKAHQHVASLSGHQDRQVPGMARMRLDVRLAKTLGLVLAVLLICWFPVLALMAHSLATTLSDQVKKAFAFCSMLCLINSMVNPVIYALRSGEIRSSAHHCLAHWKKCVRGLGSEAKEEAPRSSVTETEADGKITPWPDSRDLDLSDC

[5] = molecular target: T1, Monoglyceride lipase (Rattus norvegicus, UniProt Q8R431); test: Inhibition of MAGL in rat brain membranes preincubated for 20 mins followed by fluorophosphonate-rhodamine addition measured after 30 mins by competitive affinity based proteomic profiling assay; assay type: cell membranes, Membrane
T1 sequence (Q8R431 whole entry): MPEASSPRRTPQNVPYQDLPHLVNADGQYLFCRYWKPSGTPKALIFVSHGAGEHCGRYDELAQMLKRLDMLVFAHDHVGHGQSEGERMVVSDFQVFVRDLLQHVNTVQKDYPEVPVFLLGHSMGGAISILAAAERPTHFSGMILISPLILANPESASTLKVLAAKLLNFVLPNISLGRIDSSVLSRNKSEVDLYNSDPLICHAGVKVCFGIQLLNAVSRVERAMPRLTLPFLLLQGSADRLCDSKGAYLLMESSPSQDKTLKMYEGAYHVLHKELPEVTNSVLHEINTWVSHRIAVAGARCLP
Summary of the method: (§2)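 Rat brain membranes (1 mg/mL) preincubated with 1–1000 nM inhibitor or DMSO for 20 min at 37 °C. FP-rhodamine then added and incubated a further 30 min at 37 °C. Samples run on SDS-PAGE and serine hydrolase bands quantified by in-gel fluorescence.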

[6] = system: Salmonella typhimurium; test: Mutagenicity in Salmonella typhimurium TA98 assessed as increase in number of colonies up to >200 uM by Ames test in presence of S9 fraction; assay type: toxicity, organism-based; details: salmonella enterica subsp. enterica serovar typhimurium
[7] = Apparent permeability from luminal to abluminal side in human endothelial cells cocultured with pericytes at 100 uM after 20 to 60 mins by LC-UV analysis; assay type: ADME, cell-based, Endothelial cell
Summary of the method: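 Human BBB model: endothelial cells derived from hematopoietic stem cells, cocultured 6 days with pericytes. Compound (100 µM in Ringer + Hepes) added luminally together with Lucifer yellow as an integrity marker. Incubated 20, 40 and 60 min at 37 °C; abluminal compound measured by LC-UV. Papp = J/(A·C0).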

[8] = system: Heart; test: Cardiotoxicity in Langendorff-perfused Sprague-Dawley rat heart assessed as coronary perfusion pressure at 1 uM (reference value: 57.45 +/- 2.58 mmHg); assay type: toxicity, tissue-based
[9] = system: Heart; test: Cardiotoxicity in Langendorff-perfused Sprague-Dawley rat heart assessed as heart rate at 0.001 uM by ECG analysis (reference value: 252.78 +/- 9.28 bpm); assay type: toxicity, tissue-based
[10] = system: Heart; test: Cardiotoxicity in Langendorff-perfused Sprague-Dawley rat heart assessed as heart rate at 0.01 uM by ECG analysis (reference value: 252.78 +/- 9.28 bpm); assay type: toxicity, tissue-based
[11] = system: Heart; test: Cardiotoxicity in Langendorff-perfused Sprague-Dawley rat heart assessed as time duration of cardiac cycle length at 0.001 uM by ECG analysis (reference value: 238.38 +/- 9.23 milliseconds); assay type: toxicity, tissue-based
[12] = system: Mus musculus; test: Change in cumulative score in myelin oligodendrocyte glycoprotein (35 to 55)-induced C57BL/6J mouse experimental autoimmune encephalomyelitis model of multiple sclerosis at 3 mg/kg, ip dosed on day 6 postimmunization up to 21 day postimmunization measured from day 8 postimmunization; assay type: functional, organism-based
Summary of the method: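 Female C57BL/6J mice immunized with MOG35-55 peptide. Given 3 mg/kg i.p. daily from day 6 post-immunization to the acute stage (21 ± 1 d.p.i.). Clinical score recorded daily and as a cumulative score; n = 7–9 per group.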

[13] = system: Mus musculus; test: Reduction of IBA1 positive cells in white matter anterior fasciculus of experimental autoimmune encephalomyelitis C57BL/6J mouse spinal cord at 3 mg/kg, ip administered post CB1 antagonist/inverse agonist AM251 addition by immunofluorescence assay; assay type: functional, organism-based
Summary of the method: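 MOG35-55-immunized female C57BL/6J mice were given 3 mg/kg i.p. daily. AM251 or AM630, each at 1 mg/kg, was given 10 min before each dose. Iba1 immunofluorescence with DAPI was done on spinal cord white matter (anterior fasciculus). Positive cells were counted per optic field. One-way ANOVA with Bonferroni test.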

[14] = system: Mus musculus; test: Antinociceptive activity in CD-1 mouse assessed as inhibition of formalin-induced early phase pain response at 0.1 to 0.3 mg/kg, ip dosed 10 mins before formalin injection measured every 5 mins for 60 mins in presence of CB1 antagonist/inverse agonist AM251; assay type: functional, organism-based
Summary of the method: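 Male CD-1 mice, n = 6 per group, injected with formalin (1.25% in saline, 30 μL) into the dorsal hind paw. Inhibitor (0.1 or 0.3 mg/kg i.p. in 0.5% DMSO/saline) given 10 min before formalin. Where used, AM251 or AM630 (1 mg/kg i.p.) given 10 min before the inhibitor. Time spent lifting, licking, shaking or flinching the injected paw recorded every 5 min over 60 min.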

[15] = system: Mus musculus; test: Analgesic activity in CD-1 mouse model of oxaliplatin-induced neuropathic pain assessed as reversal of lowering of threshold to cold stimuli at 10 mg/kg, po coadministered with oxaliplatin for 14 days measured 24 hrs post last dose by cold plate test; assay type: functional, organism-based
[16] = Selectivity ratio of IC50 for human recombinant C-terminal His-tagged FAAH expressed in sf21 cells to IC50 for recombinant C-terminal His6-tagged human MAGL expressed in Escherichia coli
Summary of the method: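 Ratio of IC50 values from two radiometric assays, each read by scintillation counting of the aqueous phase after CHCl3/MeOH 1:1 extraction. MGL assay: 10,000xg cytosolic fraction of human recombinant MGL (0.05 µg/sample), 50 mM Tris-HCl pH 7.0, 37 °C, 20 min, 2-arachidonoyl-[3H]-glycerol. FAAH assay: human recombinant FAAH (2 µg/sample), pH 9.5, 37 °C, 30 min, [14C]-anandamide. Means of three experiments.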

[17] = molecular target: Acyl-protein thioesterase 1/2 (Rattus norvegicus) (UniProt P70470+Q9QYL8); test: Inhibition of LYPLA1/2 in rat brain membranes at 500 to 1000 nM preincubated for 20 mins followed by fluorophosphonate-rhodamine addition measured after 30 mins by competitive affinity based proteomic profiling assay; assay type: cell membranes; details: Membrane; summary of the method: as §2
Chain of Acyl-protein thioesterase 1/2 (Rattus norvegicus) (P70470 whole entry, looked up): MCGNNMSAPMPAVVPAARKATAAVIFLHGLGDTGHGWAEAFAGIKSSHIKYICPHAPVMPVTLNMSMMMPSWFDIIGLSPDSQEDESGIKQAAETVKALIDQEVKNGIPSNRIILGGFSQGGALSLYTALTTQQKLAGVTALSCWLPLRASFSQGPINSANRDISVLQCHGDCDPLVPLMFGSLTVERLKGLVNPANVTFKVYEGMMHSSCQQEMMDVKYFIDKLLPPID
Chain of Acyl-protein thioesterase 1/2 (Rattus norvegicus) (Q9QYL8 whole entry, looked up): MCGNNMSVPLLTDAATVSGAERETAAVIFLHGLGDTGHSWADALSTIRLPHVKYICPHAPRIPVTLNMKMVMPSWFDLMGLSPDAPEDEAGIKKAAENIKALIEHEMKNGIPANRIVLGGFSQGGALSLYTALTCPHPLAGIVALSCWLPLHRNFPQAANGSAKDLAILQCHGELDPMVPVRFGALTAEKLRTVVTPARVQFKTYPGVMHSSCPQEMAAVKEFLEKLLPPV

| SMILES | Activity [1] | Activity [2] [pmol/g] | IC50 [3] [µM] | IC50 [4] [µM] | IC50 [5] [µM] | Activity [6] | Papp at 100 µM [7] [×10⁻⁶ cm/s] | Activity [8] [mmHg] | Activity [9] [bpm] | Activity [10] [bpm] | Time [11] [ms] | Activity [12] | Activity [13] | inhibition [14] | Activity [15] | Ratio IC50 [16] | inhibition [17] |
| --- | --- | --- | --- | --- | --- | --- | --- | --- | --- | --- | --- | --- | --- | --- | --- | --- | --- |
| O=C1[C@H](c2ccc(F)cc2)[C@@H](c2ccc3c(c2)OCO3)N1C1CCN(C(=O)n2cncn2)CC1 (racemic) [listing 1 of 2 here] | Non-toxic | 11 | > 10 | > 10 | 0.01 | Non-toxic | 47 | 75.19 | 254.38 | 254.18 | 236.93 | – | – | – | – | – | – |
| O=C1[C@H](c2ccc(F)cc2)[C@@H](c2ccc3c(c2)OCO3)N1C1CCN(C(=O)n2cncn2)CC1 (racemic) [listing 2 of 2 here] | – | – | – | – | – | – | – | – | – | – | – | Active | inactive | inactive | Active | 389 | Active |
